# p47phox inh: blocks human p47phox regulatory protein of NADPH oxidases; P14598; p47phox/p22phox peptide binding, fluorescence polarization, 2 h; inhibition, % at 24.7 µM; hit rate 0.53% among 220,000; AID 1274;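 active means inhibition above about 30%, limit read from the data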;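 further: 0% = p47phox with labelled peptide and 100% = labelled peptide alone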
# 14-3-3 Bad inh: disrupts binding of bovine 14-3-3 zeta to phospho-Bad peptide; P63103; TR-FRET 14-3-3zeta/Dy647-pBad peptide displacement, 1 h; inhibition, % at 21.7 µM; hit rate 0.71% among 220,000;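 active means inhibition above about 70%, limit read from the data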;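 further: 0% = full 14-3-3 plus peptide FRET controls and 100% = background without 14-3-3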
# Target sequence (P63103 whole entry, looked up): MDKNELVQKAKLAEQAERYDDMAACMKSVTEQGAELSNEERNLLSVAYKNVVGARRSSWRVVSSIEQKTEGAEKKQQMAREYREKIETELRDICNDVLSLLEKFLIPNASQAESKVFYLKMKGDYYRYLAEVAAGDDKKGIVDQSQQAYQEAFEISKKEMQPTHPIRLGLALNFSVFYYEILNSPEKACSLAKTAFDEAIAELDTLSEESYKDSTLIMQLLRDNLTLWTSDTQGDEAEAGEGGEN
# RBBP9 inhibitor: inhibitors of human serine hydrolase RBBP9; O75884; recombinant RBBP9, FP-Rh probe fluorescence polarization; inhibition, % at 7.94 µM; hit rate 0.2% among 220,000;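 active means inhibition above the campaign mean of all tested compounds plus 3 SD, cut at about 14% in these data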;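 further: plate controls were DMSO wells with RBBP9 for no effect and wells lacking RBBP9 protein for full effect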
# Target sequence (O75884 whole entry, looked up): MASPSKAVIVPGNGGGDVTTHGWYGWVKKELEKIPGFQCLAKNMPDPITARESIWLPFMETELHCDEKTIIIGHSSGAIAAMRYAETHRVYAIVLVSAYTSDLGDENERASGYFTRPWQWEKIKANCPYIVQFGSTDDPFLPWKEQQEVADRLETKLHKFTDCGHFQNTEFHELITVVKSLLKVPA
#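 System: RBBP9 protein / Quantity: 2.5 µM RBBP9 dispensing solution, before mixing / Also added: Serine-hydrolase probe FP-Rh, 375 nM pre-mixing / Dosing: 7.94 µM single dose, 0.794% DMSO / Timing: enzyme-compound preincubation 30 min, then probe labeling 45 min, 25 °C / Signal: FP readout at 525/598 nm / Controls: DMSO-treated enzyme wells and wells lacking RBBP9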
# WT yeast gro inh: growth inhibition of WT yeast, mitochondrial fusion screen; mitochondrial fusion phenotypic screen, WT strain; inhibition, % at 10 µM; hit rate 2.1% among 190,000; AID 1362; in the data active means inhibition above about 58%; tested in S. cerevisiae
# Cl transport mod: modulates chloride dependent transport by human KCC2 | KCC2 cells, thallium flux FluoZin-2 fluorescence | B-score of Tl+ flux slope (higher = more flux/activation; lower = inhibition) at 10 µM | hit rate 2.2% among 190,000;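 active means thallium flux slope and its plate-corrected score both differing from the plate sample mean at a set confidence after two filtering rounds, in either direction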;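 further: slope of fluorescence scaled to starting intensity during 10 to 20 s after thallium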
# ROMK mod: modulators of human ROMK potassium channel | P48048 | Tet-inducible ROMK, thallium flux fluorescence; actives lie on both sides | B-score at 10 µM | hit rate 2% among 130,000;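 active means signal ratio slope over the read window, or its plate-corrected B-score, at least 3 SD from the plate mean, either direction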;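 further: B-score of the F/F0 ratio slope over 7 to 12 s after thallium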
# * marks the source's active call; other numbers are inactive results; . = no result given; + = active, no number; [ ] = dose if it differs, or a comment. Sampled rows, rich in hits. Any-hit rate of the full collection: about 5.8%.
SMILES,p47phox inh,14-3-3 Bad inh,RBBP9 inhibitor,WT yeast gro inh,Cl transport mod,ROMK mod
Cc1ccc(Cl)c(OCCCCN(C)Cc2ccccc2)c1,-1.2,76.9*,0.7,9.7,0.461,-0.662
CC(C)(C)C(=O)O/N=C(\N)Cc1ccc(-c2csnn2)cc1,-15.1,4.0,3.4,.,0.502,.
COc1ccc(C(=O)C2CCCN(Cc3ccc4nonc4c3)C2)c(OC)c1 (centres undefined),-4.4,-8.2,-3.9,12.1,.,-1.32
O=C(c1cc(-c2ccncc2)nc2ccc(Br)cc12)N1CCN(Cc2ccc3c(c2)OCO3)CC1,-10.9,-10.7,-2.8,18.3,-0.314,-1.03
O=C1N=C2N(CCN3CCCCC3)c3ccccc3N2/C1=C\c1ccc([N+](=O)[O-])o1,-13.5,87.6*,-7.0,2.9,.,0.322
Cc1ccc2c(CSc3nncn3C)cc(=O)oc2c1C,3.5,34.6,1.9,5.3,0,0.916
c1ccc(N/N=C2\CCCc3ccccc32)nc1,-2.5,-0.6,-1.2,64.9*,0.545,-0.306
O=C(NC(=S)Nc1cc(C(F)(F)F)ccc1Cl)c1ccccc1,-10.2,9.4,-5.9,8.4,1.8,.
Cc1c(N2C(=O)CSC2c2ccco2)c(=O)n(-c2ccccc2)n1C (centres undefined),-10.3,0.6,-0.8,.,-0.144,.
CCOCCCNC(=S)N1CCN(Cc2ccc3c(c2)OCO3)CC1,-8.0,95.4*,3.6,4.7,0.17,0.415
O=C1CC(NNC(=O)c2cccc(F)c2)C(=O)N1 (centres undefined),-5.8,2.8,-1.1,.,0,.
FC(F)Sc1ccc(NC(=S)NC(c2ccccc2)c2ccccc2)cc1,-3.5,-5.2,-56.3,85.1*,1.15,1.04
CC(CNC(=O)COc1ccccc1)OC(=O)Nc1ccc(Cl)c(Cl)c1 (centres undefined),-5.5,6.2,-14.8,82.1*,0.0121,.
N#CC(C#N)=C1NC2(CCCCC2)Cc2ccccc21,-8.7,-3.6,-9.2,.,-1.08,.
O=C(O)/C=C/C(=O)Nc1ccccc1SC(F)(F)F,-3.9,11.9,1.9,-17.5,-1.21,.
COc1cc(/C=C2\SC(=O)N(c3ccc(Cl)cc3)C2=O)cc([N+](=O)[O-])c1O,-14.8,92.6*,-2.5,47.5,-1.34,1.7
CCn1c(Cc2c(C)[nH]c3ccccc23)nnc1SCC(=O)NCc1ccccc1,40.8*,0.3,-4.9,-16.7,-1.47,.
O=C(N/N=C/c1cccnc1)c1ccco1,4.2,-1.2,-5.1,.,-1.32,.
CCC(CC)c1nnc(NC(=O)c2ccc3ccccc3n2)s1,-18.0,5.6,7.9,61.4*,15.7*,.
COc1cc2[nH]c(=O)n(CCC(=O)N3CC=C(c4ccccc4)CC3)c(=O)c2cc1OC,-7.1,3.8,-6.4,30.3,0.521,0.873
COCCCNC1=C(Cl)C(=O)c2ccccc2C1=O,-9.8,0.6,0.8,.,-1.31,.
COc1ccc(CCNC(=S)Nc2cc(C)cc(C)c2)cc1,-4.9,1.1,-8.0,59.0*,.,0
O=C(CSC1=NC2(CCCCCC2)N=C1c1ccccc1)Nc1ccc2c(c1)OCCO2,-3.4,-7.0,-2.4,58.5*,-0.149,-0.123
COC(=O)c1onc(-c2c(Cl)cccc2Cl)c1C(=O)OC,46.6*,1.1,-3.7,.,.,.
Cc1ccc(NC(=O)c2cc3c(=O)oc4ccc(C)cc4c3s2)nc1,22.2,78.4*,0.1,.,0.0749,.
SMILES,p47phox inh,14-3-3 Bad inh,RBBP9 inhibitor,WT yeast gro inh,Cl transport mod,ROMK mod
Cc1ccccc1NC(=S)NCCc1ccccc1,-9.7,-9.6,-1.9,30.8,-2.83,-1.17
Cc1cccc(OCCn2c(=S)[nH]c3ccccc32)c1,13.7,7.1,1.9,19.3,8.91*,-0.0359
Cc1c(C(=O)Nc2ccccc2)cn2c(nc3ccccc32)c1C#N,-10.9,5.7,-4.5,7.0,-2,-1.56
CSc1ccc(OC2CCCCC2NS(=O)(=O)c2ccc(Cl)cc2)cc1 (centres undefined),-15.6,-15.0,-5.4,73.9*,0.17,.
Cc1cccc2c1NC(=O)C2(c1ccc(O)cc1)c1ccc(O)cc1,-14.0,4.8,-6.3,-9.4,13*,.
COC(=O)C(CC(=O)c1ccc(Cl)cc1)c1ccc(C(C)C)cc1 (centres undefined),32.4*,.,-8.1,70.4*,.,.
c1ccc(-c2ccccc2-c2nc(-c3ccncc3)no2)cc1,-9.9,9.0,-4.7,-2.6,-0.186,.
Nc1ccccc1-c1nnc(-c2ccc(-c3ccccc3)cc2)o1,57.7*,.,-8.0,5.3,-0.907,-0.462
Nc1nc(N2CCN(c3ccccc3)CC2)n[nH]1,-1.8,71.9*,5.0,-2.6,0.744,0.623
O=C1c2cccnc2C(=O)N1CNc1ccc(Cl)cc1,11.4,-2.1,-11.1,4.4,-0.206,0.0528
COc1ccc(CC(=O)Nc2ccccc2N2CCCCC2)cc1OC,-2.9,-3.1,-5.0,.,-0.188,.
COc1ccccc1N=Nc1nc(-c2ccccc2)c(-c2ccccc2)[nH]1,119.1*,1.5,-13.8,64.3*,-0.661,0.16
Cc1cc(C)cc(NC(=S)N(CCN(C)C)Cc2cccs2)c1,-11.6,-24.2,-5.5,0.9,0.415,-0.488
C/C(CCC(=O)OC[C@H]1O[C@H](C#Cc2ccccc2)C=C[C@@H]1Oc1ccc(C)cc1)=N\O[C@@H](C)CN1CCCCc2nc(C)c(C)cc21,-115.6,-12.9,-6.8,20.4,0.669,-2.2
CC1CN(c2ccccc2)CCN1Cc1nc(Cc2ccccc2)no1 (centres undefined),-6.2,-11.8,-5.0,8.2,-0.68,-0.164
COc1cc(/C=C2\C(=O)ON=C2c2ccccc2)cc(Cl)c1O,-166.0,2.8,-7.2,-4.0,-5.3*,-15.4*
O=C(C1=C(O)/C(=C/c2ccc(O)cc2)CCC1)C(F)(F)F,-21.3,1.1,-1.0,67.1*,-1.29,0.596
Cc1cc(Nc2cccc(Cl)c2)nc(NCc2ccccc2)n1,-54.0,-0.5,-4.8,97.2*,-0.0536,0.668
CC(NC(=O)CNC(=O)C(Cc1ccccc1)NC(=O)OCc1ccccc1)C(N)=O (centres undefined),3.5,-1.6,9.4,5.8,.,-0.0816
CCOC(=O)C1CCCN(C(=S)NC2CCCC2)C1 (centres undefined),-3.0,-3.6,-15.8,14.2,-0.0771,2.63
CN(C)S(=O)(=O)c1cccc2nsnc12,-16.1,3.2,-6.3,-2.4,.,0.14
C=CCSc1nnc(-c2ccncc2)n1-c1ccc(OCC)cc1,+,7.8,4.5,-12.9,0.0644,0.49
Cc1ccc(NC(=O)CN2C(=O)/C(=C3\SC(=S)N(C4CCS(=O)(=O)C4)C3=O)c3ccccc32)cc1 (centres undefined),76.4*,92.6*[fluorescence artefact?],-4.3,15.1,-0.461,.
CN(CCC#N)C(=O)Cn1nc(Cc2ccncc2)c2ccccc2c1=O,-3.3,-12.1,0.4,18.9,.,.
FC(F)(F)c1ccc(NC(=S)NCc2ccccc2)cc1,-3.4,-8.2,0.2,60.1*,0.0229,0.52
O=C(Nc1nnc(COc2ccc(F)cc2)s1)Nc1ccccc1F,-10.1,1.6,-5.8,.,0.458,0

# Screens from PubChem BioAssay.
